# Results taken from ChEMBL document CHEMBL1240313, “A clinical drug library screen identifies astemizole as an antimalarial agent” (Nat Chem Biol, 2006).
# Activity calls are given as the source filed them. The rule behind the calls is not given here.
# How the values were obtained:
# [1] = test system: Heme; assay: Displacement of [3H]astemizole from free heme crystal at 15 uM after 16 hrs by scintillation counting
# Outline: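 [3H]-astemizole (27 Ci/mmol) was incubated in triplicate with a 5 nmol heme crystal seed and 50 µM heme in 0.1 M ammonium acetate, pH 4.8, for 16 h at 37°C. Crystal was pelleted, sonicated, and spun through 1.7 M sucrose at 200,000 × g. The pellet was decrystallized in 50 mM NaOH/2% SDS and counted by scintillation.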
# [2] = test system: Heme; assay: Inhibition of heme crystallization after 16 hrs
# Outline: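 Heme crystal extension was seeded with 2.5 nmol heme crystal and run with 50 µM heme in 0.1 M ammonium acetate, pH 4.8, at 37°C for 16 h. Crystal extension was quantified by the differential solubility of free versus crystalline heme in 0.15 M sodium bicarbonate. IC50 came from a four-parameter logistic fit and is given as mean ± s.e.m. of triplicate experiments.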
# [3] = test system: Heme; assay: Inhibition of heme crystallization at 7.5 uM after 24 hrs at pH 5.2 - 5.6
# [4] = test system: Plasmodium falciparum; assay: Antiplasmodial activity against Plasmodium falciparum infected in erythrocytes assessed as stabilization of free heme at 0.05 uCi after 16 hrs by scintillation counting; type: functional, organism-based; details: tested as the 3H-labelled form
# [5] = test system: Plasmodium vinckei; assay: Antimalarial activity against chloroquine-sensitive Plasmodium vinckei infected in mice (Mus musculus) assessed as complete cure from parasite infection at 30 mg/m'2, intraperitoneally qd for 4 days administered 2 hrs post infection measured on day 5; type: functional
# Outline: (§1)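 Male C57/BL6 mice (5-6 weeks, 25 ± 2 g) were infected with the P. vinckei Rhodain strain and assessed by the 4-d parasite suppression test. Astemizole tartrate or acetate, or an equal volume of vehicle, was given intraperitoneally or per os. Parasitemia is reported as mean ± s.e.m. Cure meant survival to 30 days post infection with parasitemia cleared and no recrudescence over the next 30 days. Two-tailed Student's t-test was used.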
# [6] = test system: Plasmodium vinckei; assay: Antimalarial activity against chloroquine-sensitive Plasmodium vinckei infected in mice (Mus musculus) assessed as complete cure from parasite infection at 300 mg/m'2, perorally qd for 4 days administered 2 hrs post infection measured on day 4; type: functional; outline: as §1
# [7] = test system: Plasmodium falciparum; assay: Antimalarial activity against Plasmodium falciparum Dd2 assessed as inhibition of parasite growth after 48 to 96 hrs by [3H]hypoxanthine incorporation assay; type: functional, organism-based
# Outline: (§2)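 Synchronized ring-stage parasites in RPMI 1640 with 10% human serum, 0.2% parasitemia and 2-4% hematocrit, were exposed to drug for 48 or 96 h with [3H]-hypoxanthine. Growth was read as radioactive incorporation. IC50 came from a four-parameter logistic fit and is given as mean ± s.e.m. of triplicate experiments.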
# [8] = test system: Plasmodium falciparum; assay: Antimalarial activity against Plasmodium falciparum ItG assessed as inhibition of parasite growth after 48 to 96 hrs by [3H]hypoxanthine incorporation assay; type: functional, organism-based; outline: as §2
# [9] = test system: Plasmodium vinckei; assay: Antimalarial activity against chloroquine-sensitive Plasmodium vinckei infected in mice (Mus musculus) assessed as reduction in parasitemia at 30 mg/m'2, intraperitoneally […]; type: functional
# [10] = test system: Plasmodium falciparum; assay: Antimalarial activity against Plasmodium falciparum 3D7 assessed as inhibition of parasite growth after 48 to 96 hrs by [3H]hypoxanthine incorporation assay; type: functional, organism-based; outline: as §2
# [11] = test system: Plasmodium yoelii; assay: Antimalarial activity against chloroquine-sensitive Plasmodium yoelii 17X infected in mice (Mus musculus) assessed as complete cure from parasite infection at 15 mg/m'2, intraperitoneal daily for 4 days administered 2 hrs post infection measured on day 5; type: functional, organism-based
# Outline: (§3)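 P. yoelii 17X lethal strain was used in male C57/BL6 mice (5-6 weeks, 25 ± 2 g), assessed by the 4-d suppression test. Drug or an equal volume of vehicle was given intraperitoneally or per os. Parasitemia is reported as mean ± s.e.m. Cure meant survival to day 30 with cleared parasitemia and no recrudescence over a further 30 days. Two-tailed t-test was used.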
# [12] = test system: Plasmodium yoelii; assay: Antimalarial activity against chloroquine-sensitive Plasmodium yoelii 17X infected in mice (Mus musculus) assessed as complete cure from parasite infection at 300 mg/m'2, perorally daily for 4 days administered 2 hrs post infection measured on day 4; type: functional, organism-based; outline: as §3
# [13] = test system: Plasmodium yoelii; assay: Antimalarial activity against chloroquine-sensitive Plasmodium yoelii 17X infected in mice (Mus musculus) assessed as reduction in parasitaemia at 15 mg/m'2, […] administered 2 hrs post infection […]; type: functional
# [14] = test system: Plasmodium vinckei; assay: Antimalarial activity against chloroquine-sensitive Plasmodium vinckei infected in mice (Mus musculus) assessed as reduction in parasitemia at 15 mg/m'2, intraperitoneally […]; type: functional
# [15] = Oral bioavailability in human; type: ADME, organism-based; details: in vivo, read-out: Activity
# [16] = test system: Plasmodium vinckei; assay: Antimalarial activity against chloroquine-sensitive Plasmodium vinckei infected in mice (Mus musculus) assessed as complete cure from parasite infection at 15 mg/m'2, intraperitoneally qd for 4 days administered 2 hrs post infection measured on day 5; type: functional; outline: as §1
# [17] = test system: Plasma; assay: Metabolic stability in human plasma assessed as desmethylastemizole half life; type: ADME, cell-free
# [18] = Drug level in chloroquine-sensitive Plasmodium falciparum 3D7 culture at 1.5 uCi after 20 hrs; type: ADME; details: plasmodium falciparum 3d7, 20 h
# [19] = Drug level in chloroquine-sensitive Plasmodium falciparum 3D7 lysate at 1.5 uCi after 20 hrs; type: ADME; details: plasmodium falciparum 3d7, 20 h
# [20] = Drug level in hemozoin of Plasmodium falciparum Dd2 at 1.5 uCi after 20 hrs; type: ADME; details: plasmodium falciparum dd2, 20 h
# Outline: (§4)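 Duplicate 12 mL ring-stage cultures at 5% parasitemia were incubated with 1.5 µCi [3H]-astemizole for 20 h. Erythrocytes were harvested at the trophozoite stage and washed. Hemozoin was extracted by hypotonic lysis and purified by sucrose-cushion ultracentrifugation, then decrystallized in NaOH/SDS and counted by scintillation.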
# [21] = Drug level in Plasmodium falciparum 3D7 infected erythrocyte lysate at 1.5 uCi after 20 hrs; type: ADME, cell-based
# [22] = Drug level in Plasmodium falciparum Dd2 infected erythrocyte lysate at 1.5 uCi after 20 hrs; type: ADME, cell-based
# [23] = Drug level in hemozoin of Plasmodium falciparum 3D7 at 1.5 uCi after 20 hrs; type: ADME; details: plasmodium falciparum 3d7, 20 h; outline: as §4
# [24] = Drug level in chloroquine-sensitive Plasmodium falciparum Dd2 culture at 1.5 uCi after 20 hrs; type: ADME; details: plasmodium falciparum dd2, 20 h
# [25] = Drug level in chloroquine-resistant Plasmodium falciparum Dd2 lysate at 1.5 uCi after 20 hrs; type: ADME; details: plasmodium falciparum dd2, 20 h
# Outline: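 Duplicate 12 mL ring-synchronized cultures (RPMI 1640, 10% human serum; 5% parasitemia) incubated 20 h with 1.5 µCi tritiated drug. Trophozoite-stage erythrocytes harvested and washed once. Hemozoin released by hypotonic lysis, then pelleted through 1.7 M sucrose/50 mM Tris-HCl pH 8.0 at 200,000 × g for 15 min. Pellet decrystallized in 50 mM NaOH, 2% SDS; radioactivity read by scintillation counting.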
smiles,measurement,setting,value
C=C[C@H]1CN2CC[C@H]1C[C@@H]2[C@@H](O)c1ccnc2ccc(OC)cc12,Activity,[1],Active
same,inhibition,[2],Active
C=C[C@H]1CN2CC[C@H]1C[C@H]2[C@H](O)c1ccnc2ccc(OC)cc12,Activity,[1],inactive
same,inhibition,[2],inactive
CC1(C)S[C@@H]2[C@H](NC(=O)[C@H](N)c3ccccc3)C(=O)N2[C@H]1C(=O)O,Activity,[1],inactive
same,inhibition,[2],inactive
CCN(CC)CCCC(C)Nc1c2ccc(Cl)cc2nc2ccc(OC)cc12 (stereo unspecified),Activity,[1],Active
same,inhibition,[2],Active
CCN(CC)CCCC(C)Nc1ccnc2cc(Cl)ccc12 (stereo unspecified),Activity,[1]; tested as the 3H-labelled form,inactive
same,inhibition,[3]; tested as the 3H-labelled form,Active
same,Activity,[4],Active
COc1ccc(CCN(C)CCCC(C#N)(c2ccc(OC)c(OC)c2)C(C)C)cc1OC (stereo unspecified),Activity,[1],inactive
same,inhibition,[2],inactive
C[C@@H]1CC[C@H]2[C@@H](C)C(=O)O[C@@H]3O[C@@]4(C)CC[C@@H]1[C@]32OO4,Activity,[1],inactive
same,inhibition,[2],inactive
OC(c1cc(C(F)(F)F)nc2c(C(F)(F)F)cccc12)C1CCCCN1 (stereo unspecified),Activity,[1],inactive
same,inhibition,[2],inactive
COc1ccc(CCN2CCC(Nc3nc4ccccc4n3Cc3ccc(F)cc3)CC2)cc1 [ASTEMIZOLE],Activity,[5],inactive
same,Activity,[6],Active
same,IC50,[7],0.457 µM
same,IC50,[8],0.734 µM
same,inhibition (INH),[9],80%
same,inhibition,[3],Active
same,IC50,[10],0.227 µM
same,Activity,[11],inactive
same,IC50,[2],12.3 µM
same,Activity,[12],Active
same,Activity,[4],Active
same,inhibition (INH),[13],44%
Oc1ccc(CCN2CCC(Nc3nc4ccccc4n3Cc3ccc(F)cc3)CC2)cc1 [DESMETHEYLASTEMIZOLE],IC50,[7],0.106 µM
same,inhibition (INH),[14],<=81%
same,IC50,[8],0.0568 µM
same,bioavailability,[15],95%
same,IC50,[10],0.117 µM
same,Activity,[11],inactive
same,IC50,[2],8.13 µM
same,Activity,[16],inactive
same,t1/2,[17],170 h
same,inhibition (INH),[13],40%
Fc1ccc(Cn2c(NC3CCNCC3)nc3ccccc32)cc1 [TECASTEMIZOLE],IC50,[7],3.59 µM
same,IC50,[8],2.23 µM
same,IC50,[10],4.48 µM
[3H]C([3H])([3H])Oc1ccc(CCN2CCC(Nc3nc4ccccc4n3Cc3ccc(F)cc3)CC2)cc1 [[3H]-ASTEMIZOLE],Drug uptake,[18],20.9 cpm/uL
same,Drug uptake,[19],2105 cpm/uL
same,Drug uptake,[20],21389 cpm/uL
same,Drug uptake,[21],179 cpm/uL
same,Drug uptake,[22],144 cpm/uL
same,Drug uptake,[23],19656 cpm/uL
same,Drug uptake,[24],17.9 cpm/uL
same,Drug uptake,[25],2598 cpm/uL
[3H]c1nc2c([3H])c(Cl)c([3H])c([3H])c2c(N([3H])C([3H])(C([3H])([3H])[3H])C([3H])([3H])C([3H])([3H])C([3H])([3H])N(C([3H])([3H])C([3H])([3H])[3H])C([3H])([3H])C([3H])([3H])[3H])c1[3H] (stereo unspecified) [[3H]-CHLOROQUINE],IC50,[2],5.74 µM
